# Results from ChEMBL document CHEMBL2406982, “Structure-activity relationships of new cyanothiophene inhibitors of the essential peptidoglycan biosynthesis enzyme MurF” (Eur J Med Chem, 2013).
# The source made the active and inactive calls. No cut-off for these calls is given here.
# Columns and labels:
# [1] = test system: Streptococcus pneumoniae; assay: Antimicrobial activity against Streptococcus pneumoniae R6 by broth microdilution method; format: functional
# In short: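 MIC by CLSI broth microdilution in Mueller-Hinton broth supplemented with 5% (v/v) lysed horse blood.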
# [2] = test system: Staphylococcus aureus; assay: Antimicrobial activity against Staphylococcus aureus SH1000 by broth microdilution method; format: functional, organism-based
# In short: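 MIC by broth microdilution in Mueller-Hinton broth following CLSI guidelines.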
# [3] = test system: Escherichia coli; assay: Antimicrobial activity against Escherichia coli AB734 by broth microdilution method; format: functional, organism-based
# In short: (§1)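 Broth microdilution MIC per CLSI guidelines in Mueller-Hinton broth. E. coli 1411 and AB734 were also tested with added polymyxin B nonapeptide to permeabilise the outer membrane.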
# [4] = test system: Escherichia coli; assay: Antimicrobial activity against Escherichia coli 1411 by broth microdilution method; format: functional, organism-based; in short: as §1
# [5] = test system: Staphylococcus aureus; assay: Inhibition of Staphylococcus aureus MurF using D-Ala-D-Ala/UMtri-L-Lys as substrate assessed as residual activity at 100 uM after 15 mins by Malachite green method
# In short: (§2)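 S. aureus MurF, purified, assayed in 50 mM Hepes pH 8.0 with 20 mM MgCl2 and 0.005% Triton X-114, with D-Ala-D-Ala, UMtri-L-Lys and ATP. Compound was in DMSO (5% v/v final). After 15 min at 37 °C, Biomol reagent was added and A650 was read 5 min later. Duplicates were run. Residual activity was relative to 5% DMSO controls. IC50 was read as 50% residual activity across seven concentrations.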
# [6] = test system: Escherichia coli; assay: Inhibition of Escherichia coli MurF using D-Ala-D-Ala/UMtri-mDAP as substrate assessed as residual activity at 100 uM after 15 mins by Malachite green method
# In short: (§3)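 Purified E. coli MurF in 50 mM Hepes pH 8.0, 50 mM MgCl2, 0.005% Triton X-114, with D-Ala-D-Ala, UMtri-mDAP and ATP. Compound was added in DMSO (final 5% v/v). Mixtures were incubated 15 min at 37 °C, quenched with Biomol reagent, and absorbance was read at 650 nm after 5 min. Runs were in duplicate. Residual activity was taken versus DMSO-only controls. IC50 came from residual activity at seven concentrations.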
# [7] = Inhibition of Streptococcus pneumoniae MurF using D-Ala-D-Ala/UMtri-L-Lys as substrate after 15 mins by Malachite green method
# In short: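 Purified S. pneumoniae MurF in 50 mM Hepes pH 8.0, 50 mM MgCl2, 0.005% Triton X-114, with D-Ala-D-Ala, UMtri-L-Lys and ATP. Compound was added in DMSO (5% v/v final). Reactions ran 15 min at 37 °C, were stopped with Biomol malachite green reagent, and A650 was measured after 5 min. Runs were in duplicate. Residual activity was versus DMSO controls. IC50 was from seven concentrations.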
# [8] = Inhibition of Staphylococcus aureus MurF using D-Ala-D-Ala/UMtri-L-Lys as substrate after 15 mins by Malachite green method; in short: as §2
# [9] = Inhibition of Escherichia coli MurF using D-Ala-D-Ala/UMtri-mDAP as substrate after 15 mins by Malachite green method; in short: as §3
SMILES,MIC [1],Activity [2],Activity [3],Activity [4],Activity [5],Activity [6],IC50 [7],IC50 [8],IC50 [9]
N#Cc1c(NC(=O)c2cc(S(=O)(=O)N3CCC(=O)CC3)c(Cl)cc2Cl)sc2c1CCCC2,> 128 µg/mL,inactive,inactive,inactive,103%,102%,3.37 µM,,
COc1cc(CN2CCc3c(sc(NC(=O)c4cc(S(=O)(=O)N5CCOCC5)c(Cl)cc4Cl)c3C#N)C2)cc(OC)c1O,16 µg/mL,inactive,inactive,inactive,,,48 µM,84 µM,78 µM
N#Cc1c(NC(=O)c2cc(S(=O)(=O)N3CCOCC3)c(Cl)cc2Cl)sc2c1CCN(Cc1ccc(O)c(C(=O)O)c1)C2,> 128 µg/mL,inactive,inactive,inactive,,,1.41 µM,132 µM,106 µM
N#Cc1cccc(CN2CCc3c(sc(NC(=O)c4cc(S(=O)(=O)N5CCOCC5)c(Cl)cc4Cl)c3C#N)C2)c1,> 128 µg/mL,inactive,inactive,inactive,,,1.17 µM,90 µM,99 µM
CC(=O)Oc1ccc(CN2CCc3c(sc(NC(=O)c4cc(S(=O)(=O)N5CCOCC5)c(Cl)cc4Cl)c3C#N)C2)cc1OC(C)=O,> 128 µg/mL,inactive,inactive,inactive,,,3.03 µM,89 µM,88 µM
CCOC(=O)C1CCCN(S(=O)(=O)c2cc(C(=O)Nc3sc4c(c3C#N)CCCC4)c(Cl)cc2Cl)C1 (configuration not stated),,inactive,inactive,inactive,93%,94%,131 µM,,
N#Cc1ccc(CN2CCc3c(sc(NC(=O)c4cc(S(=O)(=O)N5CCOCC5)c(Cl)cc4Cl)c3C#N)C2)cc1,> 128 µg/mL,inactive,inactive,inactive,,,1.36 µM,80 µM,62 µM
N#Cc1c(NC(=O)c2cc(S(=O)(=O)N3CCOCC3)c(Cl)cc2Cl)sc2c1CCN(Cc1cc(O)ccc1O)C2,32 µg/mL,inactive,inactive,inactive,79%,81%,2.75 µM,,
COC(=O)c1ccc(CN2CCc3c(sc(NC(=O)c4cc(S(=O)(=O)N5CCOCC5)c(Cl)cc4Cl)c3C#N)C2)cc1,> 128 µg/mL,inactive,inactive,inactive,,,0.72 µM,88 µM,59 µM
COc1cc(CN2CCc3c(sc(NC(=O)c4cc(S(=O)(=O)N5CCOCC5)c(Cl)cc4Cl)c3C#N)C2)ccc1O,> 128 µg/mL,inactive,inactive,inactive,64%,,4.15 µM,,98 µM
N#Cc1c(NC(=O)c2cc(S(=O)(=O)N3CCC(C(=O)O)CC3)c(Cl)cc2Cl)sc2c1CCCC2,64 µg/mL,inactive,inactive,inactive,96%,102%,17.9 µM,,
COc1ccc(CN2CCc3c(sc(NC(=O)c4cc(S(=O)(=O)N5CCOCC5)c(Cl)cc4Cl)c3C#N)C2)cc1O,> 128 µg/mL,inactive,inactive,inactive,,,0.6 µM,115 µM,77 µM
N#Cc1c(NC(=O)c2cc(S(=O)(=O)N3CCOCC3)c(Cl)cc2Cl)sc2c1CCN(Cc1cccc(C(=O)O)c1)C2,> 128 µg/mL,inactive,inactive,inactive,,,2.55 µM,118 µM,67 µM
N#Cc1c(NC(=O)c2cc(S(=O)(=O)N3CCOCC3)c(Cl)cc2Cl)sc2c1CCN(Cc1ccc3c(c1)OCO3)C2,> 128 µg/mL,inactive,inactive,inactive,,,0.99 µM,109 µM,73 µM
